Laboratory results reported in ChEMBL document CHEMBL4680253, “Hybrids of MEK inhibitor and NO donor as multitarget antitumor drugs” (Eur J Med Chem, 2020).
pIC50: −log10 of the molar value. Calls of active or inactive are those of the source. The calls are words filed in the database; no cut-off is given here.

What was measured:
MDA-MB-231 [1] = assay: Antiproliferative activity against human MDA-MB-231 cells harboring KRAS G13D/BRAF G464V mutant assessed as inhibition of cell viability after 96 hrs by Celltiter-Glo assay; assay type: functional, cell-based; conditions: MDA-MB-231, 96 h
HCT-116 = assay: Antiproliferative activity against human HCT116 cells harboring KRAS G13D mutant assessed as inhibition of cell viability after 96 hrs by Celltiter-Glo assay; assay type: functional, cell-based; conditions: HCT-116, 96 h
A549 = assay: Antiproliferative activity against human A549 cells harboring KRAS G12S mutant assessed as inhibition of cell viability after 96 hrs by Celltiter-Glo assay; assay type: functional, cell-based; conditions: A549, 96 h
Vero = assay: Cytotoxicity against African green monkey Vero cells assessed as reduction in cell viability after 96 hrs by Celltiter-Glo assay; assay type: cell-based; conditions: Chlorocebus sabaeus
How it was run: (§1)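 Cells kept at 37 °C in humidified 5% CO2 with 10% FBS; Vero in DMEM, HL7702 in RPMI-1640. Compounds added to plated cells and incubated 96 h at 37 °C. Viability read by CellTiter-Glo reagent added directly to the wells. IC50 fitted from the readings.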

L02 = assay: Cytotoxicity against human HL7702 cells assessed as reduction in cell viability after 96 hrs by Celltiter-Glo assay; assay type: cell-based; conditions: L02, 96 h; how it was run: as §1
[2] = Prodrug release in human HCT-116 cells assessed as increase in intracellular NO level at 100 uM measured after 2 hr by DAF-FM DA reagent based laser confocal scanning microscopy; conditions: hct-116, 2 h
[3] = Antiproliferative activity against human A375 cells harboring BRAF V600E mutant assessed as inhibition of cell viability after 96 hrs by Celltiter-Glo assay; assay type: functional, cell-based, A375/R; conditions: A-375, 96 h
HL-60 = assay: Antiproliferative activity against human HL60 cells harboring NRAS […] mutant assessed as inhibition of cell viability after 96 hrs by Celltiter-Glo assay; assay type: functional, cell-based; conditions: HL-60, 96 h
MDA-MB-231 [4] = assay: Induction of apoptosis in human MDA-MB-231 cells assessed as late apoptotic cells at 10 uM incubated for 24 hrs by AnnexinV-FITC and propidium iodide staining based flow cytometry (reference value: 3.54%); assay type: functional
[5] = molecular target: T1, Dual specificity mitogen-activated protein kinase kinase; MEK1/2 (Homo sapiens) (UniProt P36507+Q02750); assay: Inhibition of MEK in human MDA-MB-231 cells assessed as reduction in MEK phosphorylation incubated for 2 hrs by Western blot analysis; assay type: cell-based; conditions: dose 0.1-10 µM
[6] = molecular target: T1, Dual specificity mitogen-activated protein kinase kinase; MEK1/2 (Homo sapiens); assay: Inhibition of MEK in human MDA-MB-231 cells assessed as reduction in ERK phosphorylation incubated for 2 hrs by Western blot analysis; assay type: cell-based; conditions: dose 0.1-10 µM
[7] = molecular target: T1, Dual specificity mitogen-activated protein kinase kinase; MEK1/2 (Homo sapiens); assay: Inhibition of MEK in human MDA-MB-231 cells assessed as reduction in ERK phosphorylation at 1 to 10 uM incubated for 2 hrs by Western blot analysis; assay type: cell-based; conditions: dose 1-10 µM
How it was run: (§2)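 MDA-MB-231 in RPMI-1640 with 10% FBS. Dose series at 1, 3 and 10 µM for 2 h or 24 h; time course at 1 µM or 10 µM over several time points. RIPA lysates with protease/phosphatase inhibitors, equal protein on 4-20% SDS-PAGE, PVDF transfer, 5% milk block. Probed overnight at 4 °C for pMEK, MEK, pERK and ERK, then HRP secondary.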

[8] = molecular target: T1, Dual specificity mitogen-activated protein kinase kinase; MEK1/2 (Homo sapiens); assay: Inhibition of MEK in human MDA-MB-231 cells assessed as reduction in MEK phosphorylation at 1 to 10 uM incubated for 2 hrs by Western blot analysis; assay type: cell-based; conditions: dose 1-10 µM; how it was run: as §2
MDA-MB-231 [9] = assay: Induction of apoptosis in human MDA-MB-231 cells assessed as viable cells at 1 uM incubated for 24 hrs by AnnexinV-FITC and propidium iodide staining based flow cytometry (reference value: 90.962%); assay type: functional; conditions: read-out: Activity
MDA-MB-231 [10] = assay: Induction of apoptosis in human MDA-MB-231 cells assessed as early apoptotic cells at 1 uM incubated for 24 hrs by AnnexinV-FITC and propidium iodide staining based flow cytometry (reference value: 4.4%); assay type: functional
MDA-MB-231 [11] = assay: Induction of apoptosis in human MDA-MB-231 cells assessed as late apoptotic cells at 1 uM incubated for 24 hrs by AnnexinV-FITC and propidium iodide staining based flow cytometry (reference value: 3.54%); assay type: functional
MDA-MB-231 [12] = assay: Induction of apoptosis in human MDA-MB-231 cells assessed as necrotic cells at 1 uM incubated for 24 hrs by AnnexinV-FITC and propidium iodide staining based flow cytometry (reference value: 1.084%); assay type: functional
MDA-MB-231 [13] = assay: Induction of apoptosis in human MDA-MB-231 cells assessed as viable cells at 10 uM incubated for 24 hrs by AnnexinV-FITC and propidium iodide staining based flow cytometry (reference value: 90.962%); assay type: functional; conditions: read-out: Activity
MDA-MB-231 [14] = assay: Induction of apoptosis in human MDA-MB-231 cells assessed as early apoptotic cells at 10 uM incubated for 24 hrs by AnnexinV-FITC and propidium iodide staining based flow cytometry (reference value: 4.4%); assay type: functional
MDA-MB-231 [15] = assay: Induction of apoptosis in human MDA-MB-231 cells assessed as necrotic cells at 10 uM incubated for 24 hrs by AnnexinV-FITC and propidium iodide staining based flow cytometry (reference value: 1.084%); assay type: functional
[16] = molecular target: T1, Dual specificity mitogen-activated protein kinase kinase; MEK1/2 (Homo sapiens); assay: Inhibition of MEK in human MDA-MB-231 cells assessed as reduction in MEK phosphorylation at 1 uM by Western blot analysis; assay type: cell-based; conditions: time 1-6 hrs, TDE = time-dependent effect; how it was run: as §2
[17] = molecular target: T1, Dual specificity mitogen-activated protein kinase kinase; MEK1/2 (Homo sapiens); assay: Inhibition of MEK in human MDA-MB-231 cells assessed as reduction in ERK phosphorylation at 1 uM by Western blot analysis; assay type: cell-based; conditions: time 1-6 hrs, TDE = time-dependent effect; how it was run: as §2
[18] = molecular target: T1, Dual specificity mitogen-activated protein kinase kinase; MEK1/2 (Homo sapiens); assay: Inhibition of MEK in human MDA-MB-231 cells assessed as reduction in MEK phosphorylation at 1 uM incubated for <=1 hr by Western blot analysis; assay type: cell-based; conditions: time hrs <=1; how it was run: as §2
[19] = molecular target: T1, Dual specificity mitogen-activated protein kinase kinase; MEK1/2 (Homo sapiens); assay: Inhibition of MEK in human MDA-MB-231 cells assessed as reduction in ERK phosphorylation at 1 uM incubated for <=1 hr by Western blot analysis; assay type: cell-based; conditions: time hrs <=1; how it was run: as §2
[20] = molecular target: T1, Dual specificity mitogen-activated protein kinase kinase; MEK1/2 (Homo sapiens); assay: Inhibition of MEK in human A549 cells assessed as reduction in MEK phosphorylation at 10 uM incubated for 2 hrs by Western blot analysis; assay type: cell-based
How it was run: (§3)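 A549 cells in RPMI-1640 with 10% FBS, treated 2 h. Cells lysed in RIPA with protease/phosphatase inhibitors on ice for 20 min. Equal protein run on 4-20% SDS-PAGE and blotted to PVDF. Membranes blocked in 5% milk, then probed overnight at 4 °C with rabbit mAbs to pMEK, MEK, pERK and ERK, followed by HRP secondary. GAPDH used as loading control.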

[21] = molecular target: T1, Dual specificity mitogen-activated protein kinase kinase; MEK1/2 (Homo sapiens); assay: Inhibition of MEK in human A549 cells assessed as reduction in ERK phosphorylation at 1 uM incubated for 2 hrs by Western blot analysis; assay type: cell-based; how it was run: as §3

T1 sequence (P36507 whole entry, looked up): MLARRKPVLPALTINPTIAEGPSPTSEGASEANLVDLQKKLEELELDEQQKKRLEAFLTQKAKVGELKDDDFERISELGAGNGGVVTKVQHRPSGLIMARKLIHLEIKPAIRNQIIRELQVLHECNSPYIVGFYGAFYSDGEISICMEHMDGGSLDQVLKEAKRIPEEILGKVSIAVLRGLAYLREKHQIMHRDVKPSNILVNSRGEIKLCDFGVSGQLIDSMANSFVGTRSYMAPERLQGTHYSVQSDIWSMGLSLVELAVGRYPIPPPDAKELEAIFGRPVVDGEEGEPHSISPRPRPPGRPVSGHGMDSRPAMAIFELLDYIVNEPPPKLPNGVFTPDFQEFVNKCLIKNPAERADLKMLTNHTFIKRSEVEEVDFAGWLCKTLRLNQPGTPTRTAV
T1 sequence (Q02750 whole entry, looked up): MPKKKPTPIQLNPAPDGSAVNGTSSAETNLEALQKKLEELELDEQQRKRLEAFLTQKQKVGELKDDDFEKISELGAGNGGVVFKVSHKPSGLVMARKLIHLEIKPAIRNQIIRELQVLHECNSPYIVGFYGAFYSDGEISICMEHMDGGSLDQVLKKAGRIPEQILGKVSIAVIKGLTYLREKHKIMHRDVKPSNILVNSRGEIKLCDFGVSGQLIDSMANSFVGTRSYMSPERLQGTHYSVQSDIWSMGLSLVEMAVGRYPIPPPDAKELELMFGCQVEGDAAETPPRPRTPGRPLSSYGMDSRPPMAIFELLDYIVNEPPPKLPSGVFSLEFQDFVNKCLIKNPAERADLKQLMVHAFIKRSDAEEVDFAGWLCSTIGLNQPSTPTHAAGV

Compound	pIC50 (MDA-MB-231 [1])	pIC50 (HCT-116)	pIC50 (A549)	Drug metabolism [2]	pIC50 [3]	pIC50 (HL-60)	further results
CNS(=O)(=O)Nc1cccc(Cc2c(C)c3ccc(OCCCCOc4no[n+]([O-])c4S(=O)(=O)c4ccccc4)cc3oc2=O)c1F	6.70	5.56	5.46	Metabolite_Detected	–	–	pIC50 (Vero): 5.53; pIC50 (L02): 5.71
COCCNS(=O)(=O)Nc1cccc(Cc2c(C)c3ccc(OCCOc4no[n+]([O-])c4S(=O)(=O)c4ccccc4)cc3oc2=O)c1F	6.42	6.15	5.64	Metabolite_Detected	6.27	6.51	–
CONS(=O)(=O)Nc1cccc(Cc2c(C)c3ccc(OCCO)cc3oc2=O)c1F	–	–	–	Metabolite_Notdetected	–	–	–
CCNS(=O)(=O)Nc1cccc(Cc2c(C)c3ccc(OCCOc4no[n+]([O-])c4S(=O)(=O)c4ccccc4)cc3oc2=O)c1F	6.74	6.14	5.59	Metabolite_Detected	6.27	6.54	–
CNS(=O)(=O)Nc1cccc(Cc2c(C)c3ccc(OCCCCO)cc3oc2=O)c1F	5.49	5.13	< 5.30	Metabolite_Notdetected	–	–	–
CC(=O)Nc1cccc(-n2c(=O)n(C3CC3)c(=O)c3c(Nc4ccc(I)cc4F)n(C)c(=O)c(C)c32)c1 [TRAMETINIB]	7.74	7.72	6.34	–	8.62	8.52	–
CNS(=O)(=O)Nc1cccc(Cc2c(C)c3ccc(OCCO)cc3oc2=O)c1F	5.66	5.46	< 5.30	Metabolite_Notdetected	6.82	7.00	–
CNS(=O)(=O)Nc1cccc(Cc2c(C)c3ccc(OCCCO)cc3oc2=O)c1F	5.72	5.27	< 5.30	Metabolite_Notdetected	–	–	–
Cc1c(Cc2cccc(NS(=O)(=O)NCCC#N)c2F)c(=O)oc2cc(OCCOc3no[n+]([O-])c3S(=O)(=O)c3ccccc3)ccc12	6.57	6.12	5.58	Metabolite_Detected	6.18	6.19	–
Cc1c(Cc2cccc(NS(=O)(=O)NCCC#N)c2F)c(=O)oc2cc(OCCO)ccc12	5.26	4.81	< 5.30	Metabolite_Notdetected	6.19	6.41	–
CONS(=O)(=O)Nc1cccc(Cc2c(C)c3ccc(OCCOc4no[n+]([O-])c4S(=O)(=O)c4ccccc4)cc3oc2=O)c1F	6.51	6.00	5.43	Metabolite_Detected	6.06	5.25	–
CNS(=O)(=O)Nc1cccc(Cc2c(C)c3ccc(OCCCOc4no[n+]([O-])c4S(=O)(=O)c4ccccc4)cc3oc2=O)c1F	7.47	6.19	5.87	Metabolite_Detected	–	–	Activity (MDA-MB-231 [4]): 6.87%; inhibition [5]: Dose-dependent effect; inhibition [6]: Dose-dependent effect; inhibition [7]: Active; inhibition [8]: Active; pIC50 (Vero): 4.68; pIC50 (L02): 5.25; viability at 1 µM (MDA-MB-231 [9]): 61.2%; Activity (MDA-MB-231 [10]): 22.6%; Activity (MDA-MB-231 [11]): 7.65%; Activity (MDA-MB-231 [12]): 8.443%; viability at 10 µM (MDA-MB-231 [13]): 53.7%; Activity (MDA-MB-231 [14]): 24.7%; Activity (MDA-MB-231 [15]): 14.729%; inhibition [16]: Tde; inhibition [17]: Tde; inhibition [18]: Active; inhibition [19]: Active
COCCNS(=O)(=O)Nc1cccc(Cc2c(C)c3ccc(OCCO)cc3oc2=O)c1F	5.52	5.19	< 5.30	Metabolite_Notdetected	6.44	6.60	–
Cc1c(Cc2cccc(NS(=O)(=O)NC(C)C)c2F)c(=O)oc2cc(OCCO)ccc12	5.62	5.29	< 5.30	Metabolite_Notdetected	6.82	6.85	–
CNS(=O)(=O)Nc1nccc(Cc2c(C)c3ccc(Oc4ncccn4)cc3oc2=O)c1F [AVUTOMETINIB]	6.77	7.28	5.91	Metabolite_Notdetected	7.77	8.22	Activity (MDA-MB-231 [4]): 2.37%; inhibition [20]: Active; inhibition [21]: Active; inhibition [7]: Active; inhibition [8]: Active; pIC50 (Vero): < 4.30; pIC50 (L02): 4.76; viability at 1 µM (MDA-MB-231 [9]): 88.8%; Activity (MDA-MB-231 [10]): 8.45%; Activity (MDA-MB-231 [11]): 1.92%; Activity (MDA-MB-231 [12]): 0.87%; viability at 10 µM (MDA-MB-231 [13]): 89.7%; Activity (MDA-MB-231 [14]): 7.32%; Activity (MDA-MB-231 [15]): 0.57%
CCOC(=O)N1CCN(/[N+]([O-])=N/Oc2ccc([N+](=O)[O-])cc2[N+](=O)[O-])CC1	5.54	6.30	6.16	Metabolite_Detected	5.70	6.28	Activity (MDA-MB-231 [4]): 19.2%; pIC50 (Vero): 5.94; pIC50 (L02): 5.70; viability at 10 µM (MDA-MB-231 [13]): 51.2%; Activity (MDA-MB-231 [14]): 27.1%; Activity (MDA-MB-231 [15]): 2.444%
Cc1c(Cc2cccc(NS(=O)(=O)NCC(F)(F)F)c2F)c(=O)oc2cc(OCCO)ccc12	5.11	4.99	< 5.30	Metabolite_Notdetected	6.03	6.11	–
CCNS(=O)(=O)Nc1cccc(Cc2c(C)c3ccc(OCCO)cc3oc2=O)c1F	5.61	5.24	< 5.30	Metabolite_Notdetected	6.70	6.82	–
Cc1c(Cc2cccc(NS(=O)(=O)NCC(F)(F)F)c2F)c(=O)oc2cc(OCCOc3no[n+]([O-])c3S(=O)(=O)c3ccccc3)ccc12	6.89	6.21	5.60	Metabolite_Detected	6.30	6.57	–
Cc1c(Cc2cccc(NS(=O)(=O)NC(C)C)c2F)c(=O)oc2cc(OCCOc3no[n+]([O-])c3S(=O)(=O)c3ccccc3)ccc12	6.07	5.91	5.52	Metabolite_Detected	6.01	6.26	–
